KCNQ1 act – potentiators or activators of KCNQ1 channel, primary screen, cell-based, thallium flux, high-throughput; CHO-K1 KCNQ1, thallium flux FluxOR fluorescence; stronger effect = higher value; B-score at 10 µM; 0.35% of 310,000 active; AID 2648, 2010;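 active = fluorescence ratio B-score, a plate-corrected score, at least three library SD, with initial intensity B-score within 5 SD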
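Material: CHO-K1 cells stably expressing KCNQ1. Medium: assay buffer for compound exposure, DMSO matched across wells. Reagent: K+/Tl+ depolarizing stimulus. Compound dosing: single-concentration screen. Times: 37 °C overnight plating, 90-min dark dye load, 20-min compound pretreatment. Technique: FluxOR Tl+ flux fluorescence.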
KCNQ1 block – inhibitors of human KCNQ1 channel, primary screen, cell-based, thallium flux, high-throughput; CHO-K1 KCNQ1, FluxOR thallium flux fluorescence; stronger effect = higher value; B-score at 10 µM; 1.3% of 310,000 active;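 active = compounds whose thallium flux B-score, printed positive for inhibition, exceeds three library SD while starting fluorescence stays within three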;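 also: channel opened by potassium depolarization with thallium stimulus after 20 min compound exposure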
KCNK9 block – KCNK9 potassium channel inhibitors, primary screen, HEK293 cells, thallium flux; Potassium channel subfamily K member 9 (Homo sapiens), Q9NPC2; FluxOR thallium flux fluorescence; stronger effect = lower value; B-score at 10 µM; 1.2% of 310,000 active; AID 488922, 2010;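 active = ratio B-score over 3 SD below the library mean, with starting fluorescence within 5 SD of its mean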;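 also: negative B-score means less thallium flux so channel inhibition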
Target sequence (Q9NPC2 whole entry, looked up): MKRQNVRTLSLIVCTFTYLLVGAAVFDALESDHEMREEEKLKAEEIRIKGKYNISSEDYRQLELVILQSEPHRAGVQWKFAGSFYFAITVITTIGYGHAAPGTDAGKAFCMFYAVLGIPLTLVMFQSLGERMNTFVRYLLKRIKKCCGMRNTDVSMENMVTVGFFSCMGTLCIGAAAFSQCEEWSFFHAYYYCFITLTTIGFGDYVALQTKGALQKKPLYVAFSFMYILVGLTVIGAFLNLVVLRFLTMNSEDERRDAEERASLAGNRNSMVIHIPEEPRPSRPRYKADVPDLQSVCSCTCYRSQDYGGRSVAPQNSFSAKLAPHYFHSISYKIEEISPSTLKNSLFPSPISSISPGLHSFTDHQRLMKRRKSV
KCNK3 block – human KCNK3 channel inhibitors, primary screen, CHO cells, FluxOR thallium flux, B-score. B-score at 10 µM. FluxOR fluorescence; stronger effect = lower value. AID 602410, 2012. Potassium channel subfamily K member 3 (Homo sapiens), O14649. 0.84% of 340,000 active;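 active = B-score under library mean minus 4 SD, starting fluorescence ratio at most library mean plus 5 SD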;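 also: more negative B-score means stronger inhibition of thallium flux through KCNK3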
hERG rescue – hERG rescue from dofetilide block, primary screen, cell-based, CHO-hERG, FluxOR thallium flux, dofetilide IC70; activation (rescue from dofetilide block), less the hit threshold, % at 10 µM; dofetilide IC70 present; AID 1511, 2009; 0.51% of 310,000 active;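 active = activation above the mean of controls blocked by dofetilide plus 5 SD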;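 also: thallium influx through hERG after potassium depolarization seen as dye fluorescence rise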
Cl transport mod – KCC2 cotransporter modulators, thallium flux, primary screen, cell-based, HEK293 KCC2, FluoZin-2 fluorescence, MLSMR; Solute carrier family 12 member 5 (Homo sapiens), Q9H2X9; KCC2 cells, thallium flux FluoZin-2 fluorescence; B-score of Tl+ flux slope (higher = more flux/activation; lower = inhibition) at 10 µM; 2.2% of 190,000 active;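 active = thallium flux slope and its plate-corrected score both differing from the plate sample mean at a set confidence after two filtering rounds, in either direction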;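 also: slope of fluorescence scaled to starting intensity during 10 to 20 s after thallium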
Starred values were filed as active, the others as inactive; i = inactive; x = not tested or not shown. Hits are enriched below; roughly 4.1% of the tested compounds scored in any of these assays.

SMILES	KCNQ1 act	KCNQ1 block	KCNK9 block	KCNK3 block	hERG rescue	Cl transport mod
COc1ccc(OCc2nnc(SCC(=O)Nc3ccccc3F)o2)cc1	i	i	i	i	-4	x
CN=C(Nc1cc(Cl)ccc1Cl)SC1CC(=O)N(c2ccc(C(=O)OC)cc2)C1=O (stereo not given)	i	i	-8*	i	-12	x
Cc1ccc(C(C(=O)NC(C)(C)C)N(Cc2cccnc2)C(=O)C(=O)NC2CCCCC2)o1 (stereo not given)	i	i	i	i	33*	0.44
COc1ccc(C(CNC(=O)C(CCSC)NC(=O)c2ccccc2OC)N2CCCCC2)cc1 (stereo not given)	i	i	i	i	-10	x
CC1CN(S(=O)(=O)c2cccc(C(=O)OCc3cc(=O)oc4cc(O)ccc34)c2)CC(C)O1 (stereo not given)	i	i	i	i	-12	x
Nn1c(Cc2cccc3ccccc23)nnc1SCCOc1ccc(F)cc1	i	i	-7.9*	i	-7	-1.6
CC[C@]12c3[nH]c4ccc(Cl)cc4c3CCN1C(=O)[C@@H](CC(=O)NCCC1=CCCCC1)C[C@@H]2C(=O)N1CCN(C(=O)c2ccco2)CC1	x	x	x	i	x	x
COc1ccc(Br)cc1/C=C/C(=O)Nc1ccc2ccccc2c1	i	i	i	i	-10	0.1
O=[N+]([O-])c1cc(F)cc(F)c1Nc1ccc(F)cc1	x	x	x	i	x	x
O=C(NCC1CCCO1)C1CC(=O)N(c2cccc(Cl)c2)C1 (stereo not given)	i	i	i	i	-6	x
O=C(COC(=O)Cc1c(F)cccc1Cl)NC(=O)Nc1ccccc1F	x	x	x	i	x	x
Cc1c(O)ccc(/C(Cc2ccc3ccccc3n2)=N\N)c1O	i	i	-7.9*	i	-8	-3.4
Cc1ccc(C(=O)NNC(=O)c2ccoc2C)s1	x	x	x	i	x	x
CN(C)C(=O)c1ccc(NC(=O)COC(=O)C2(c3ccccc3)CCCC2)cc1	x	x	x	i	x	x
CC(C)c1nc2sc3c(=S)nc[nH]c3c2c2c1CCC2	35*	i	i	i	28*	159*
O=S(=O)(CCSc1ccccn1)c1nc2ccccc2s1	i	6*	i	i	-18	0.11
Cc1ccc(C(=O)C2C(c3ccc(-c4ccccc4[N+](=O)[O-])o3)NC(=O)NC2(O)C(F)(F)F)cc1 (stereo not given)	i	i	-10*	i	-10	x
CCOC(=O)N/N=C/c1c(C)nn(-c2ccccc2Cl)c1Cl	i	i	-8.1*	i	1	0.028
CN1/C(=C\C(=O)CN2C(=O)NC3(CCCCCC3)C2=O)C(C)(C)c2ccccc21	i	i	i	i	-22	-3.6*
O=C(COc1ccccc1F)OCC(=O)c1ccc([N+](=O)[O-])cc1	x	x	x	i	x	x
O=C(C1CCN(C2CC(=O)N(c3cccc(Cl)c3)C2=O)CC1)N1CCCC1 (stereo not given)	i	i	i	i	-5	-0.59
N#CC1=C(N)SC(N)=C(C#N)C1CCC1CCCCC1	i	9*	i	x	-30	-1.9
O=c1c2cc(Br)ccc2nc(-c2ccc(Cl)cc2)n1O	104*	i	i	i	35*	x
CC(=O)c1cccc(S(=O)(=O)NC2CCSc3ccccc32)c1 (stereo not given)	i	i	i	i	-5	x
CCC(CC)C(=O)Nc1nnc(SCC(=O)NC2CC2)s1	i	i	i	i	-5	x
SMILES	KCNQ1 act	KCNQ1 block	KCNK9 block	KCNK3 block	hERG rescue	Cl transport mod
O=C(NC(=S)N1CCc2ccccc21)c1ccccc1Cl	24*	i	i	i	31*	x
O=C(O)c1ccc2c(=O)n(-c3ccccc3F)c(=S)[nH]c2c1	i	i	i	i	-11	0.49
O=C(c1ccc(S(=O)(=O)N2CCCC2)cc1)N1CCN(c2cccc(Cl)c2)CC1	9*	i	i	i	-12	x
O=c1[nH]c(SCc2nc3ccccc3c(=O)n2-c2ccccc2C(F)(F)F)nc2ccccc12	i	i	-6.6*	i	-13	-0.95
Cc1cc(/C=C2\SC(=S)NC2=O)c(C)n1C	i	i	i	i	-11	x
C=C(C)Cn1cnc2cc(C)c(C)cc21	i	i	i	i	8.6*	x
O=C(CSc1cn[nH]n1)Nc1cccc(C(F)(F)F)c1	i	i	-7.5*	i	-10	x
CCCCCCOC(=O)C(C#N)c1nc2ccccc2nc1N1CCN(CC)CC1 (stereo not given)	i	7*	i	i	-28	x
Cc1cc(C)n2nc(C(=O)OCC(=O)c3ccc(F)cc3)nc2n1	i	i	i	i	-8	x
Cc1cc(N)ccc1-n1c(C)ccc1C	i	i	i	i	-9	-0.45
CC(NC(=O)C12CC3(C)CC(C)(CC(C)(C3)C1)C2)C(=O)O (stereo not given)	i	i	i	i	-1	0.23
Cc1nn(-c2ccccc2Cl)c(Cl)c1/C=N/Nc1nc2ccccc2s1	i	i	i	i	-1	0.54
[O-][N+]1=C(c2cccs2)CN(O)C1	i	i	i	i	0	-0.69
CCCn1c(O)c(N=NC(=O)c2ccco2)c2ccccc21	i	i	i	i	60*	18*
C(=C\c1nc(N2CCCC2)c2ccccc2n1)/c1ccccc1	i	i	-7.2*	i	-18	0.52
COC(=O)C1=CN(Cc2ccc(OC)cc2)C=C(C(=O)OC)C1c1cccs1	i	i	-6.7*	i	-9	-0.89
Cc1cc(N)ccc1N1CCCC1	i	7*	i	i	-8	x
O=C(c1ccco1)N1CCc2[nH]nc(-c3ccc(Cl)cc3)c2C1	i	i	i	i	-7	x
O=C(NCc1ccco1)c1cc2sccc2n1Cc1ccccc1	i	i	-6.9*	i	-7	-0.49
